According to ChEMBL document CHEMBL1125528, “Synthesis and pharmacological evaluation of enantiomerically pure 4-deoxy-4-fluoromuscarines” (J Med Chem, 1992):

Legend:
[1] = biological target: Muscarinic acetylcholine receptor M3 (Cavia porcellus) (UniProt Q8VH26); experiment: In vitro potency at muscarinic M3 receptors of guinea pig bladder.; format: functional
In short: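 Guinea pig bladder longitudinal strip (2 mm wide, urethra to apex) in ileum PSS at 37 °C with isometric recording; 30 min equilibration, then the ileum protocol.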

[2] = biological target: T1, Muscarinic acetylcholine receptor M2 (Homo sapiens) (UniProt P08172); experiment: Dissociation constant at guinea pig heart(atria rate).; format: functional; settings: Cavia porcellus; target entry is the homologue from another species
T1 sequence (whole entry): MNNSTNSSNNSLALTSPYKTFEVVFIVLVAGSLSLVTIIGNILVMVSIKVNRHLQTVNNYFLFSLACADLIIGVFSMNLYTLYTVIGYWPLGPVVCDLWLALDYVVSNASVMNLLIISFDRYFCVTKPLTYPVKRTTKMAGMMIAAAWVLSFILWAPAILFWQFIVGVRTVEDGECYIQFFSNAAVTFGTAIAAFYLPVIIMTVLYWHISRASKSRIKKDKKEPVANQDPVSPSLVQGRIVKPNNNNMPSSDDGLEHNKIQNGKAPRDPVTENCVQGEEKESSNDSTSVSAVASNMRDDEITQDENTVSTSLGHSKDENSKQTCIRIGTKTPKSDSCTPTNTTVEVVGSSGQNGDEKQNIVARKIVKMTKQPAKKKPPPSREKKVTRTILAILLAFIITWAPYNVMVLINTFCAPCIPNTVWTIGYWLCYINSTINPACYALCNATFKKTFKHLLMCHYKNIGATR

[3] = biological target: Muscarinic acetylcholine receptor M3 (Cavia porcellus) (UniProt Q8VH26); experiment: % receptor occupied at ED50 on guinea pig ileum; format: tissue-based
[4] = biological target: T1, Muscarinic acetylcholine receptor M2 (Homo sapiens); experiment: In vitro potency at muscarinic M2 receptors of guinea pig heart(atria rate).; format: functional; settings: Cavia porcellus; target entry is the homologue from another species
[5] = biological target: Muscarinic acetylcholine receptor M3 (Cavia porcellus) (UniProt Q8VH26); experiment: Efficacy for muscarinic receptors in guinea pig ileum relative to muscarine.; format: functional, tissue-based
[6] = biological target: T1, Muscarinic acetylcholine receptor M2 (Homo sapiens); experiment: Potency at cardiac M2 receptors mediating bradycardia to decrease the heart rate in pithed rat; format: functional, tissue-based
In short: (§1)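 Pithed rats, artificially respired at 60 cycles/min, 1 mL/100 g, with heparin 150 IU/kg iv, at about 37 °C. Heart rate came from the carotid pressure pulse after at least 30 min stabilisation. Agonists in 0.9% saline were given iv at 0.1 mL/100 g, one curve per preparation. ED50 was read graphically. Antagonists (pirenzepine 50 µg/kg, methoctramine 300 µg/kg iv) were given 20 min beforehand.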

[7] = biological target: Muscarinic acetylcholine receptor M3 (Cavia porcellus) (UniProt Q8VH26); experiment: % receptor occupied at ED50 on guinea pig bladder
[8] = biological target: Muscarinic acetylcholine receptor M3 (Cavia porcellus) (UniProt Q8VH26); experiment: Dissociation constant at muscarinic M3 receptors of guinea pig bladder.
[9] = biological target: Muscarinic acetylcholine receptor M3 (Cavia porcellus) (UniProt Q8VH26); experiment: Dissociation constant at muscarinic M3 receptors of guinea pig ileum.; format: tissue-based
[10] = biological target: T2, Muscarinic acetylcholine receptor M1 (Homo sapiens) (UniProt P11229); experiment: Potency at ganglionic M1 receptors mediating tachycardia to increase the heart rate in pithed rat; format: functional, tissue-based; in short: as §1
T2 sequence (whole entry): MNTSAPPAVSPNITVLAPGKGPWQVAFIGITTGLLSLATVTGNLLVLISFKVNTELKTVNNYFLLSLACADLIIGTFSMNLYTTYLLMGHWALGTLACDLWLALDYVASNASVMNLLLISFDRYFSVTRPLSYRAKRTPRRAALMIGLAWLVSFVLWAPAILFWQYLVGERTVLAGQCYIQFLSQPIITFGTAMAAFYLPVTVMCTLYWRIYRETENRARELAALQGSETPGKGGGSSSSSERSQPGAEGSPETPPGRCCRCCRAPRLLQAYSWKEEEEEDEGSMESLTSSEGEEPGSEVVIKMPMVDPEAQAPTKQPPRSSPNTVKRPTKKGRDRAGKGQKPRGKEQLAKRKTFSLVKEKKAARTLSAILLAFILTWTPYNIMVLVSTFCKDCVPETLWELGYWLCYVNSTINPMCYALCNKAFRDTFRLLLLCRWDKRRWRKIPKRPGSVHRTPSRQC

[11] = biological target: T1, Muscarinic acetylcholine receptor M2 (Homo sapiens); experiment: Efficacy for muscarinic receptors in guinea pig heart(atria rate) relative to muscarine.; format: functional; settings: Cavia porcellus; target entry is the homologue from another species
[12] = biological target: T1, Muscarinic acetylcholine receptor M2 (Homo sapiens); experiment: In vitro potency at muscarinic M2 receptors of guinea pig heart relative to muscarine.; format: functional; settings: Cavia porcellus; target entry is the homologue from another species
[13] = biological target: Muscarinic acetylcholine receptor M3 (Cavia porcellus) (UniProt Q8VH26); experiment: In vitro potency at muscarinic M3 receptors of guinea pig ileum.; format: functional, tissue-based
[14] = biological target: Muscarinic acetylcholine receptor M3 (Cavia porcellus) (UniProt Q8VH26); experiment: In vitro potency at muscarinic M3 receptors of guinea pig ileum relative to muscarine..; format: functional, tissue-based
[15] = biological target: Muscarinic acetylcholine receptor M3 (Cavia porcellus) (UniProt Q8VH26); experiment: In vitro potency at muscarinic M3 receptors of guinea pig bladder relative to muscarine..; format: functional
[16] = biological target: T1, Muscarinic acetylcholine receptor M2 (Homo sapiens); experiment: % receptor occupied at ED50 on guinea pig heart(atria rate); settings: Cavia porcellus; target entry is the homologue from another species
[17] = biological target: Muscarinic acetylcholine receptor M3 (Cavia porcellus) (UniProt Q8VH26); experiment: Affinity for muscarinic receptors in guinea pig ileum relative to muscarine.; format: tissue-based
[18] = biological target: Muscarinic acetylcholine receptor M3 (Cavia porcellus) (UniProt Q8VH26); experiment: Affinity for muscarinic receptors in guinea pig bladder relative to muscarine.
[19] = biological target: T1, Muscarinic acetylcholine receptor M2 (Homo sapiens); experiment: In vitro potency at muscarinic M2 receptors of guinea pig heart(atria force).; format: functional; settings: Cavia porcellus; target entry is the homologue from another species
[20] = biological target: T1, Muscarinic acetylcholine receptor M2 (Homo sapiens); experiment: % receptor occupied at ED50 on guinea pig heart(atria force); settings: Cavia porcellus; target entry is the homologue from another species
[21] = biological target: T1, Muscarinic acetylcholine receptor M2 (Homo sapiens); experiment: Affinity for muscarinic receptors in guinea pig heart(atria rate) relative to muscarine.; settings: Cavia porcellus; target entry is the homologue from another species
[22] = biological target: Muscarinic acetylcholine receptor M3 (Cavia porcellus) (UniProt Q8VH26); experiment: Efficacy for muscarinic receptors in guinea pig bladder relative to muscarine.; format: functional
[23] = biological target: T1, Muscarinic acetylcholine receptor M2 (Homo sapiens); experiment: Affinity for muscarinic receptors in guinea pig heart(atria force) relative to muscarine.; settings: Cavia porcellus; target entry is the homologue from another species
[24] = biological target: T1, Muscarinic acetylcholine receptor M2 (Homo sapiens); experiment: Dissociation constant at guinea pig heart(atria force).; format: functional; settings: Cavia porcellus; target entry is the homologue from another species
[25] = biological target: T1, Muscarinic acetylcholine receptor M2 (Homo sapiens); experiment: Efficacy for muscarinic receptors in guinea pig heart(atria force relative to muscarine.; format: functional; settings: Cavia porcellus; target entry is the homologue from another species
[26] = biological target: Muscarinic acetylcholine receptor M3 (Cavia porcellus) (UniProt Q8VH26); settings: Ileum
[27] = biological target: Muscarinic acetylcholine receptor M3 (Cavia porcellus) (UniProt Q8VH26); settings: Ileum; remark: listed apart in the source
[28] = biological target: Muscarinic acetylcholine receptor M3 (Cavia porcellus) (UniProt Q8VH26); settings: Ileum; remark: listed apart in the source
[29] = biological target: Muscarinic acetylcholine receptor M3 (Cavia porcellus) (UniProt Q8VH26); experiment: % muscarinic acetylcholine receptor M3 occupied at ED50 on guinea pig ileum; format: tissue-based
[30] = biological target: Muscarinic acetylcholine receptor M3 (Cavia porcellus) (UniProt Q8VH26); experiment: % muscarinic acetylcholine receptor M3 occupied at ED50 on guinea pig bladder

Sequence of Muscarinic acetylcholine receptor M3 (Cavia porcellus) (Q8VH26 1-587): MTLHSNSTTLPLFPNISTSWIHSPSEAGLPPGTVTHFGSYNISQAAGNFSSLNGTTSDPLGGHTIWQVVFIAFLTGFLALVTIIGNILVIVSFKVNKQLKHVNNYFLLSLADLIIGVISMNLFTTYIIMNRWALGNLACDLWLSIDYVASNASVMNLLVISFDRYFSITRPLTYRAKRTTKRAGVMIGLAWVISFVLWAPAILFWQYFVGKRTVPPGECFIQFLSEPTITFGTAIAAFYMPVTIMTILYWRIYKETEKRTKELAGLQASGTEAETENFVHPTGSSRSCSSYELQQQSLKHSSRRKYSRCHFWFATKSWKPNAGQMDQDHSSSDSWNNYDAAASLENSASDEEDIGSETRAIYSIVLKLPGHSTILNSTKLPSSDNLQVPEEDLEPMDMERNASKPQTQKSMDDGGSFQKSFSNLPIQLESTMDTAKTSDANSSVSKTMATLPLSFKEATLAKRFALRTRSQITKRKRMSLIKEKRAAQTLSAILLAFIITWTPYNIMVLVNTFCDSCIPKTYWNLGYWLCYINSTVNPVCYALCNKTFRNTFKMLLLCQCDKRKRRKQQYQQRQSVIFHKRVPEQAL

## C[C@@H]1O[C@H](C[N+](C)(C)C)C[C@H]1F
[1]
  PD2: 5.66
[2]
  -Log KD: 5.77
[3]
  Receptor occupied: 2.24%
[4]
  -Log ED50: 6.87
[5]
  Relative efficacy: 2.96
[6]
  ED50: 0.0235 mg/kg
[7]
  Receptor occupied: 5.11%
[8]
  -Log KD: 4.39
[9]
  -Log KD: 5.72
[10]
  ED50: 0.0045 mg/kg
[11]
  Relative efficacy: 0.21
[12]
  Intrinsic activity: 0.98
[13]
  PD2: 7.36
[14]
  Intrinsic activity: 0.95
[15]
  Intrinsic activity: 0.88
[16]
  Receptor occupied: 7.36%
[17]
  Relative affinity: 0.59
[18]
  Relative affinity: 0.59
[19]
  PD2: 6.73
[20]
  Receptor occupied: 0.86%
[21]
  Relative affinity: 14.5
[22]
  Relative efficacy: 1.54
[23]
  Relative affinity: 0.93
[24]
  -Log KD: 4.67
[25]
  Relative efficacy: 1.17

## C[C@@H]1O[C@H](C[N+](C)(C)C)C[C@H]1O (racemic)
[26]
  PD2: 5.69
[27]
  PD2: 7.1
[28]
  -Log KD: 5.95
[29]
  Receptor occupied: 6.62%
[30]
  Receptor occupied: 7.85%

## C[C@@H]1O[C@H](C[N+](C)(C)C)C[C@@H]1F
[1]
  -Log ED50: 3.74
[12]
  Intrinsic activity: 0.76
[13]
  -Log ED50: 5.02
[15]
  Intrinsic activity: 0.76
[19]
  -Log ED50: 4.43

## C[C@@H]1O[C@@H](C[N+](C)(C)C)C[C@H]1F
[1]
  -Log ED50: 4.45
[12]
  Intrinsic activity: 0.97
[13]
  -Log ED50: 5.93
[15]
  Intrinsic activity: 0.74
[19]
  -Log ED50: 5.59

## C[C@@H]1O[C@@H](C[N+](C)(C)C)C[C@@H]1F
[1]
  -Log ED50: 3.92
[12]
  Intrinsic activity: 0.72
[13]
  -Log ED50: 4.64
[15]
  Intrinsic activity: 0.52
[19]
  -Log ED50: 4.07
